# Results collected from several papers.
# Each line is one published result; the experiments were not run side by side.
SMILES,tested on,test,test system,conditions,quantity,result
CCOC(=O)C1=C(CN2CCC(C(=O)Nc3ccc(B4OC(C)(C)C(C)(C)O4)cc3)C2)NC(c2nccs2)=NC1c1ccc(F)cc1Br (stereo not drawn),Hepatitis B virus,"viral replication, inhibitor, qPCR",HepDES19,72 h,EC50,0.77 µM
O=C1C(=Nc2ccccc2I)c2ccccc2N1Cc1ccc([N+](=O)[O-])cc1,L02,"cell growth or viability, MTT",,48 h,IC50,56.3 µM
C[C@H](Nc1ccc2c(c1)OCCn1cc(N3C(=O)OC[C@H]3C(F)F)nc1-2)C(N)=O,CAL-51,"cell growth or viability, ATP luminescence",,5 days,EC50,1.26 µM
CCOC(=O)C1=C(CN2CCC[C@@H]2C(=O)Nc2cccc(B(O)O)c2)NC(c2nccs2)=N[C@H]1c1ccc(F)cc1Br,Hepatitis B virus,"viral replication, inhibitor, qPCR",HepDES19,72 h,EC50,0.12 µM
CNC(=S)NN=Cc1ccc([N+](=O)[O-])cc1,Leishmania tropica,parasite growth,J774.A1,"72 h, intracellular, amastigote",IC50,258 µM
Nc1ccn([C@@H]2CS[C@H](CO)O2)c(=O)n1,Hepatitis B virus,"viral replication, inhibitor, qPCR",HepDES19,72 h,EC50,0.4 µM
O=C1Nc2ccccc2C1=Nc1cccc(Cl)c1,L02,"cell growth or viability, MTT",,48 h,IC50,16 µM
COc1ccc(C=NNC(=S)Nc2cccnc2)cc1,Leishmania tropica,parasite growth,J774.A1,"72 h, intracellular, amastigote",IC50,350 µM
CCOC(=O)C1=C(CN2CCC[C@@H]2C(=O)Nc2ccc(B(O)O)cc2)NC(c2nccs2)=N[C@H]1c1ccc(F)cc1Br,Hepatitis B virus,"viral replication, inhibitor, qPCR",HepDES19,72 h,EC50,0.07 µM
O=C1C(=Nc2ccccc2Br)c2ccccc2N1Cc1ccccc1,L02,"cell growth or viability, MTT",,48 h,IC50,66.2 µM
C[C@H]1CN(C)CCCN1c1nccc(-c2noc([C@@]3(C)CCCc4sc(N)c(C#N)c43)n2)n1,BaF3,cell growth or viability,,72 h,EC50,0.41 µM
CC(C)c1cccc(C(C)C)c1N=C1C(=O)N(Cc2ccc(Br)cc2)c2ccccc21,L02,"cell growth or viability, MTT",,48 h,IC50,> 100 µM
C[C@H]1CNCCCN1c1nccc(-c2noc([C@@]3(C)CCCc4sc(N)c(C#N)c43)n2)n1,BaF3,cell growth or viability,,72 h,EC50,0.959 µM
Nc1nn2c(-c3ccco3)cc(-c3ccc(OCc4ccccc4)cc3)nc2c1N=Nc1ccc(F)cc1,Saccharomyces cerevisiae,"microbial growth, broth dilution",ATCC9763,,MIC,31.3 mg/L
O=C1Nc2ccccc2C1=Nc1ccccc1I,L02,"cell growth or viability, MTT",,48 h,IC50,77.5 µM
CNC(=S)NN=Cc1ccc(O)c(OC)c1,Leishmania tropica,parasite growth,J774.A1,"72 h, intracellular, amastigote",IC50,248 µM
Cc1cccc(N=C2C(=O)Nc3ccccc32)c1,L02,"cell growth or viability, MTT",,48 h,IC50,> 100 µM
Cc1nc(NC(=O)N2CCC[C@H]2C(N)=O)sc1-c1ccnc(C(C)(C)C(F)(F)F)c1,MFM-223,"cell growth or viability, ATP luminescence",,5 days,EC50,8.5 µM
